Laboratory results published in the RNAGym collection of RNA variant scans (doi:10.1126/science.aae0568).
This sample holds only a part of the variants without activity.

B1: tRNA (parent)
chain: GUUCCGUUGGCGUAAUGGUAACGCGUCUCCCUCCUAAGGAGAAGACUGCGGGUUCGAGUCCCGUACGGAACG

Variants of: B1
Experiment: yeast fitness relative to wild type (ratio to wild type); higher = fitter; tRNA-Arg(CCU), competitive growth, 37 C, YPD
Outline: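 Genotype frequency changes were the basis for Darwinian fitness relative to wild type. The frequencies came from 100-nucleotide paired-end sequencing of gene amplicons from the start population and each end population of pooled yeast strains with tRNA-Arg(CCU) gene variants at the native locus. Competition ran in YPD at 37°C for 24 hours in six replicates, genotypes needed ≥ 100 starting reads, and estimates < 0.5 were set to 0.5.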

Variant	yeast fitness
GUUCCGUCGGCGUAAUGGUAACGCGUCUCCCUCCUAAGGAGAAGAAUGCGGGUUCGAGUCCCGUACGGAACG	1.01
GUUCCGUCGGCGUAAUGGUAACGCGUCUCCCUCCUAAGGAGAAGAUUGCGGGUUCGAGUCCCGUACGGAACG	1.03
GUUCCGUCCGCGUAAUGGUAACGCGUCUCCCUCCUAAGGAGAAGACUGUGGGUUCGAGUCCCGUACGGAACG	≤ 0.5
GUUCCGUCGGCGUAAUGGUAACGCGUCUCGCUCCUAAGGAGAAGACUGAGGGUUCGAGUCCCGUACGAAACG	≤ 0.5
GUUCCGUCGGCGUAAUGGUAACGCGUCUCCAUCCUAAGGAGGGGACUGCGGGUUCGAGUCCCGUACGCAACG	0.559
GUUCCGUCGGCGUAAUGGUAACGCGUCUCCCUCCUAAGGAGAAGAGUGCGGGUUCGAGUCCCGUACAGAACG	0.674
GUUCCGUCGGCGUAAUGGUAACGCGUCUCCCUCCUAAGGAGAAGACUGCGGGUUCGAGUCCCGUAUGGAACG	0.892
GUUCCGUCGGCGUAAUGGUAACGCGUCUCCCUCCUAAGGAGAAGACUGCGGGUUCGAGUCCCGUAAGGAACG	0.687
GUUCCGUCGGCGUAAUGGUAACGCGUCUCCCUCCUAAGGAGAAGACUGCGGGUUCGAGUCCCGUAGGGAACG	0.75
GUUCCGUCGGCGUAAUGGUAACGCGUCUUCCUCCUAAGGAGAAGACUGCGGGUUCGAGUCCCGUACGGAACG	0.937
GUUCCGUCGGCGUAAUGGUAACGCGUCUACCUCCUAAGGAGAAGACUGCGGGUUCGAGUCCCGUACGGAACG	0.664
GUUCCGUCGACGUAAUGGUAACGCGUCUCCCUCCUAAGGGGAAGACUGCGGGUUCGAGUCCCGUACGGAACG	0.551
GUUCCGUCGGCGUAAUGGUAACGCGUCUCCCUCCUAAGGAGAAGACUGCGGGUUUGAGUCCCAUACGGAACG	0.552
GUUCCGUCGGCGUAAUGGUAACGCGUCUCGGUCCUAAGGAGAAGACUGCGGGUUCGAGUCCCGUAUGGAACG	≤ 0.5
GUUCCGUCGGCGUAAUGGUAACGCGUCUCCCUCCUAAGGAGAAGAUUGCGGAUUCGAGUCCCGUACGGAACG	≤ 0.5
GUUCCGUCGGCGUAAUGGUAACGCGUCUACCUCCUAGGGAGAAGACUGCGGGUUCGAGUCCCGUACGGAACG	0.616
GUUCCGUCGGCGUAAUGGUAACGCGUCUCCCUCCUAAGGAGAAGAUUGGGGGUUCGAGUCCCGUACGGAACG	0.701
GUUCCGUCGGCGUAAUGGUAACGCGUCUCCCUUCUCAGGAGAGGACUGCGGGUUCGUGUCCCGUACGGAACG	≤ 0.5
GUUCCGUCGGCGUAAUAGUAACGCGUCUCCCUCCUAAGGAGAAGACUGCGGGUUCGAGUCCCGUACGGAUCG	≤ 0.5

Variant	yeast fitness
GUUCCGUCGGCGUAAUGGUAACGCGUCUCCCUCCUAAGGAGAAGACUGAGGGUUCGAGUCCCGUACGCAACG	≤ 0.5
GUUCCGUCGCCGUAAUGGUAACGCGUCUCCCUCCUAAGGAGAAGAUUGCGGGUUCGAGUCCCGUAUGGAACG	≤ 0.5
GUUCCGUCGGCGUAAUGGUAACGCGUCUCCCUCCUAAGGAGAAGACUGCGGGUUAGAGUCCCGUACGGAACG	0.739
GUUCCGUCGGCGUAAUGGUAACGCGUCUCCCUACUAAGGAGAAGACUGCGGGUUGGAGUCCCGUACGGCACG	≤ 0.5
GUUCCGUCGGCGUAAUGGUAACGCGUUUCCCUCGUAAGGAGAAGACUGCGGGUUCGAGUCCCGUACGGAACG	≤ 0.5
GUUCCGUCCGCGUAAUGGUAACGCGUCUCCCUCCUAAGGAGAAGACUGUGGGUUCGAGUCCCGUACGUAACG	≤ 0.5
GUUCCGUCGGCGUAAUGGUAACGCGUUUCCCACCUAAGGAGAAGACUGCGGGUUCGAGUCCCGUAUCGAACG	≤ 0.5
GUUCCGUCGGCGUAAUGGUAACGCGUCUCCCUUCUAAGGAGAAGACUGCGGGUUCGAGUCCCGUACGGAACG	0.728
GUUCCGUCGGCGUAAUGGUAACGCGUUUCCCUCCUAAGGAGAAGACUGCGGGUUCGAGUCCUGUACGGAACG	0.736
GUUCCGUCGGCAUAAUGGUAACGCGUCUUCCUCCGAAGGAGAAGACUGCGGGUUCGAGUCCUGUACGGAACG	≤ 0.5
GUUCCGUCGCCGUACUGGUAACGCGUCUCCCUCCUAAGGAGACGACUGCGGGUUCGAGUCCCGUACGGAACG	≤ 0.5
GUUCCGUCGGCAUAAUGAUAACGCGUCUCCCUCCUAAGGAGAAGCCUGCGGGUUCGAGUCCCGUACGGAACG	≤ 0.5
GUUCCGUCGGCGUAAUGGUAACGCGUCUUCCUCCGAAGGAGAAGACUGCGGGUUCGAGUCCUGUACGGAACG	≤ 0.5
GUUCCGUCGGCGUAAUGGUAACGCGUCUCGCUCCUAAGGAGAAGACUGCGGGUUCGAGUCCCGUACGGAACG	0.674
GUUCCGUCGGCGUAAUGGUAACGCGUCUCUCUCCUAAGGAGAAGACUGCGGGUUCGAGUCCCGUACGGAACG	0.935
GUUCCGUCGGCGUAAUGGUAACGCGUCUCACUCCUAAGGAGAAGACUGCGGGUUCGAGUCCCGUACGGAACG	0.948
GUUCCGUCGGCAUAAUGGUAACGCGUCUCCCUCCUAAGGAGAAGUCUACGGGUUCGAGUCCCGUACGGAACG	≤ 0.5
GUUCCGUCGGCGUAAUGGUAACGCGUCUCCCUCCUAAGGAGAAGACUGCGGGUUCGAGUACCGUACGGAACG	0.737
